Here are results for ten compounds from publication PMC8154016 (ACS Omega, 2021).

For assay [1], the system named is MCF-7 (breast) cancer cell line. As to the kind of experiment: MTT assay, cell viability, MCF-7. The class given is cell-based. The conditions noted are these: Homo sapiens, MCF7, 48 h, read-out: Cell viability (%) MCF-7 (breast), 100 μg/μL concentration of compound, 48 h, MTT, mean ± SD in triplicate. Summed up: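 Human MCF-7 breast cancer cells grown in DMEM with 10% FBS and 1% penicillin–streptomycin at 37 °C, 5% CO2, humidified. Test compound in DMSO (under 1% final) added at various dilutions for 48 h. MTT (5 mg/mL stock) then added for 240 min at 37 °C. Formazan dissolved in DMSO and absorbance read at 490 nm. Percent viability calculated; triplicate, mean ± SD.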

The test system of assay [2] is A549 (lung) cancer cell line. The assay is described as follows: MTT assay, cell viability and IC50, A549. The conditions noted are these: Homo sapiens; for viability: A549, 48 h, read-out: Cell viability (%) A549 (lung), 100 μg/μL concentration of compound, 48 h, MTT, mean ± SD in triplicate. Type of assay: cell-based. In short, it runs like this: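 A549 human lung cancer cells were grown in DMEM with 10% FBS and 1% penicillin–streptomycin at 37 °C in humidified 5% CO2. Cells were seeded in 96-well plates and exposed for 48 h to serial dilutions of the test compound in DMSO (<1% final). MTT (5 mg/mL solution as added) was applied for 240 min at 37 °C. Formazan was dissolved in DMSO and A490 read for % viability. Triplicate; mean ± SD.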
For orientation: Tetrazolium dyes change colour on reduction, which living cells bring about.

Consider `Cn1c(=O)c2c(ncn2Cc2nnc(SCC(=O)Nc3ccccc3)n2-c2ccccc2)n(C)c1=O` [Compound 11a, 2-(5-((1,3-Dimethyl-2,6-dioxo-2,3-dihydro-1H-purin-7(6H)-yl)methyl)-4-phenyl-4H-1,2,4-triazol-3-ylthio)-N-phenylacetamide], for which the results for the viability in assay [1] and in assay [2] were 34.7 ± 2.49% and 59.6 ± 1.36%, respectively.

Regarding `Cc1ccc(NC(=O)CSc2nnc(Cn3cnc4c3c(=O)n(C)c(=O)n4C)n2-c2ccccc2)cc1` [Compound 11g, 2-(5-((1,3-Dimethyl-2,6-dioxo-2,3-dihydro-1H-purin-7(6H)-yl)methyl)-4-phenyl-4H-1,2,4-triazol-3-ylthio)-N-p-tolylacetamide], the viability in assay [1] was found to be 31.8 ± 3.16%; in assay [2], 21.7 ± 1.6%. In addition, the IC50 in assay [2] (A549, read-out: IC50 (μM) A549 (lung)) amounted to 1.25 ± 1.6 µM.

As to `Cc1ccc(NC(=O)CSc2nnc(Cn3cnc4c3c(=O)n(C)c(=O)n4C)n2-c2ccccc2)cc1C` [Compound 11h, 2-(5-((1,3-Dimethyl-2,6-dioxo-2,3-dihydro-1H-purin-7(6H)-yl)methyl)-4-phenyl-4H-1,2,4-triazol-3-ylthio)-N-(3,4-dimethylphenyl)acetamide], the values for the viability in assay [1] and in assay [2] were 33.2 ± 2.77% and 55.4 ± 4.6%, respectively.

With `Cn1c(=O)c2c(ncn2Cc2nnc(SCC(=O)Nc3ccc(Cl)c(Cl)c3)n2-c2ccccc2)n(C)c1=O` [Compound 11d, N-(3,4-Dichlorophenyl)-2-(5-((1,3-dimethyl-2,6-dioxo-2,3-dihydro-1H-purin-7(6H)-yl)methyl)-4-phenyl-4H-1,2,4-triazol-3-ylthio)acetamide], the viability came out at 38.1 ± 4.04% in assay [1] and 46.2 ± 1.42% in assay [2].

As for `Cn1c(=O)c2c(ncn2CC(=O)O)n(C)c1=O` [Acefylline, Theophylline-7-acetic acid, reference compound], the viability in assay [1] worked out at 86.3 ± 11.8%.

Regarding `Cc1ccc(NC(=O)CSc2nnc(Cn3cnc4c3c(=O)n(C)c(=O)n4C)n2-c2ccccc2)c(C)c1` [Compound 11c, 2-(5-((1,3-Dimethyl-2,6-dioxo-2,3-dihydro-1H-purin-7(6H)-yl)methyl)-4-phenyl-4H-1,2,4-triazol-3-ylthio)-N-(2,4-dimethylphenyl)acetamide], the viability in assay [1] came out at 38.7 ± 2.07%; in assay [2], 26.1 ± 1.86%.

Consider `Cn1c(=O)c2c(ncn2Cc2nnc(SCC(=O)Nc3ccccc3F)n2-c2ccccc2)n(C)c1=O` [Compound 11j, 2-(5-((1,3-Dimethyl-2,6-dioxo-2,3-dihydro-1H-purin-7(6H)-yl)methyl)-4-phenyl-4H-1,2,4-triazol-3-ylthio)-N-(2-fluorophenyl)acetamide], for which the viability was found to be 63.7 ± 3.54% in assay [1] and 67.5 ± 4.27% in assay [2].

Take `Cn1c(=O)c2c(ncn2Cc2nnc(SCC(=O)Nc3ccccc3Cl)n2-c2ccccc2)n(C)c1=O` [Compound 11f, N-(2-Chlorophenyl)-2-(5-((1,3-dimethyl-2,6-dioxo-2,3-dihydro-1H-purin-7(6H)-yl)methyl)-4-phenyl-4H-1,2,4-triazol-3-ylthio)acetamide]: the viability was found to be 72.8 ± 6.35% in assay [1] and 55.4 ± 4.11% in assay [2].

For the compound `Cn1c(=O)c2c(ncn2Cc2nnc(SCC(=O)Nc3ccc(Cl)cc3Cl)n2-c2ccccc2)n(C)c1=O` [Compound 11b, N-(2,4-Dichlorophenyl)-2-(5-((1,3-dimethyl-2,6-dioxo-2,3-dihydro-1H-purin-7(6H)-yl)methyl)-4-phenyl-4H-1,2,4-triazol-3-ylthio)acetamide], the viability in assay [1] was 69.4 ± 7.05%; in assay [2], 52.6 ± 5.07%.

Turning to `Cn1c(=O)c2c(ncn2Cc2nnc(SCC(=O)Nc3ccc(F)cc3)n2-c2ccccc2)n(C)c1=O` [Compound 11e, 2-(5-((1,3-Dimethyl-2,6-dioxo-2,3-dihydro-1H-purin-7(6H)-yl)methyl)-4-phenyl-4H-1,2,4-triazol-3-ylthio)-N-(4-fluorophenyl)acetamide], the figures for the viability in assay [1] and in assay [2] were 54.8 ± 4.88% and 52.1 ± 3.66%, respectively.

Usually IC50 stands for the concentration needed to halve the response being measured.
